Screens from PubChem BioAssay.
Shown are actives, neighbours in structure and some others; about 4.1% of the full set was active somewhere.
KCNK9 block – KCNK9 potassium channel inhibitors, primary screen, HEK293 cells, thallium flux; FluxOR thallium flux fluorescence; stronger effect = lower value; B-score at 10 µM; 310,000 tested, 1.2% active;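 active means ratio B-score over 3 SD below the library mean, with starting fluorescence within 5 SD of its mean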;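 further: negative B-score means less thallium flux so channel inhibition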
KCNQ1 pot – potentiators or activators of KCNQ1 channel, primary screen, cell-based, thallium flux, high-throughput; CHO-K1 KCNQ1, thallium flux FluxOR fluorescence; stronger effect = higher value; 310,000 tested, 0.35% active; AID 2648, 2010; Potassium voltage-gated channel subfamily KQT member 1 (Homo sapiens), P51787; B-score at 10 µM;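 active means fluorescence ratio B-score, a plate-corrected score, at least three library SD, with initial intensity B-score within 5 SD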
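System: Stable KCNQ1 CHO-K1 line | Incubation: 90 min dye loading and 20 min compound exposure, both at room temperature | Measure: Ratio B score | Medium: Assay buffer for compound exposure, DMSO matched across wells | Compound dosing: Single-concentration screen | Probe or stimulus: K+/Tl+ depolarizing stimulus | Measured by: Kinetic FluxOR fluorescence, 10 s baseline plus 110 s post-stimulus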
hERG protect – hERG rescue from dofetilide block, primary screen, cell-based, CHO-hERG, FluxOR thallium flux, dofetilide IC70. Voltage-gated inwardly rectifying potassium channel KCNH2 (Homo sapiens), Q12809. dofetilide IC70 present. activation (rescue from dofetilide block), less the hit threshold, % at 10 µM. 310,000 tested, 0.51% active;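 active means activation above the mean of controls blocked by dofetilide plus 5 SD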;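 further: thallium influx through hERG after potassium depolarization seen as dye fluorescence rise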
KCNK3 inh – human KCNK3 channel inhibitors, primary screen, CHO cells, FluxOR thallium flux, B-score; Potassium channel subfamily K member 3 (Homo sapiens), O14649; FluxOR fluorescence; stronger effect = lower value; B-score at 10 µM; 340,000 tested, 0.84% active;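 active means B-score under library mean minus 4 SD, starting fluorescence ratio at most library mean plus 5 SD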;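 further: more negative B-score means stronger inhibition of thallium flux through KCNK3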
KCNQ1 block – inhibitors of human KCNQ1 channel, primary screen, cell-based, thallium flux, high-throughput | Potassium voltage-gated channel subfamily KQT member 1 (Homo sapiens), P51787 | CHO-K1 KCNQ1, FluxOR thallium flux fluorescence; stronger effect = higher value | B-score at 10 µM | 310,000 tested, 1.3% active;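 active means compounds whose thallium flux B-score, printed positive for inhibition, exceeds three library SD while starting fluorescence stays within three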;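 further: channel opened by potassium depolarization with thallium stimulus after 20 min compound exposure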
Cl transport mod – KCC2 cotransporter modulators, thallium flux, primary screen, cell-based, HEK293 KCC2, FluoZin-2 fluorescence, MLSMR; Solute carrier family 12 member 5 (Homo sapiens), Q9H2X9; KCC2 cells, thallium flux FluoZin-2 fluorescence; B-score of Tl+ flux slope (higher = more flux/activation; lower = inhibition) at 10 µM; 190,000 tested, 2.2% active;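 active means thallium flux slope and its plate-corrected score both differing from the plate sample mean at a set confidence after two filtering rounds, in either direction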;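 further: slope of fluorescence scaled to starting intensity during 10 to 20 s after thallium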
KCNK9 block conf – KCNK9 potassium channel inhibitors, confirmation, HEK293 cells, thallium flux, duplicate | inhibition, % at 10 µM | FluxOR thallium flux fluorescence | AID 492992, 2010 | shares compounds with KCNK9 block | 4,900 tested, 43% active;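 active means thallium signal inhibited by more than 5 SD of the compound-free buffer control wells, on both duplicate plates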
Kir2-1 spec – mouse Kir2.1 channel inhibition, confirmation, selectivity assay for KCNK9 modulator project, cell-based, HEK293, thallium flux; shares compounds with KCNK9 block; Kir2.1 cells, FluxOR thallium flux fluorescence; inhibition, % at 10 µM; 4,900 tested, 4% active; AID 492993, 2010;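 active means thallium signal drop more than 5 SD beyond the mean of the no-compound control wells, seen in both duplicate plates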;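 further: signal is fluorescence rise after thallium addition divided by baseline fluorescence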
KCNK9 uninduced – thallium flux in non-induced HEK293 cells, confirmation, counter-screen for KCNK9 inhibitor project, cell-based, second counter screen, non-induced KCNK9-HEK293 | shares compounds with KCNK9 block | FluxOR thallium flux | inhibition, % at 10 µM | 4,900 tested, 40% active;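 active means thallium signal drop beyond 5 SD of the untreated control mean, on both duplicate plates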
KCNK3 inh conf – retest of human KCNK3 channel inhibitors, confirmation, CHO cells, FluxOR thallium flux, triplicate; shares compounds with KCNK3 inh; AID 651638, 2012; ratio percent of control, % at 10 µM; FluxOR fluorescence; 0% buffer, 100% carvedilol maximal block; 2,400 tested, 99% active;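 active means ratio percent of control, averaged over triplicates, above buffer control mean plus 5 SD, cut at about 64% in these data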;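 further: ratio is the fluorescence rise from min to max over baseline after thallium stimulus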
KCNK3 noninduced – thallium flux inhibition in non-induced cells, primary screen, counter-screen for KCNK3 inhibitor project, cell-based, non-induced KCNK3 line, FluxOR thallium, triplicate; shares compounds with KCNK3 inh; non-induced KCNK3 parental cells; stronger effect = lower value; thallium flux ratio (lower = more inhibition) at 10 µM; 2,400 tested, 40% active;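 active means thallium flux ratio, averaged over three wells, more than 5 SD below the buffer control mean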;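 further: host cells are CHO cells without KCNK3 induction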
Large screens that a line does not name were inactive (follow-up assays come after a bar, where shown).

Clc1ccc(-n2cccc2CN2CCc3c([nH]c4ccccc34)C2c2ccccn2)nc1 (stereo not drawn)	KCNK9 block -8.5, KCNK3 inh -10 (no result: Cl transport mod) | KCNK9 block conf 38% | Kir2-1 spec inactive | KCNK9 uninduced 25% | KCNK3 inh conf 125 | KCNK3 noninduced 0.14
C=CCn1cccc(C(=O)Nc2ccc(OC)cc2OC)c1=O	none
Cc1cc(C)c2nc(C)cc(N/N=C/c3ccc(O)cc3)c2c1	KCNK9 block -15, KCNK3 inh -12, KCNQ1 block 10 (no result: Cl transport mod) | KCNK9 block conf 72% | Kir2-1 spec 36% | KCNK9 uninduced inactive | KCNK3 inh conf 135 | KCNK3 noninduced 0.12
CC(=O)N1CCCc2cc(S(=O)(=O)N3CCCC(C(=O)N4CCN(c5ccccc5)CC4)C3)ccc21 (stereo not drawn)	none (no result: Cl transport mod)
COc1cc(NC(=O)C2CCN(c3cnccn3)CC2)cc(OC)c1OC	none (no result: Cl transport mod)
C[n+]1cccc(/C=N/Nc2nc(Cl)c(C#N)c(Cl)c2Cl)c1	none | KCNK9 block conf inactive | Kir2-1 spec inactive | KCNK9 uninduced inactive
CCn1ncc(/C=C/C(=O)c2ccccc2)c1C	none
Cn1cccc1-c1nc2ccc(NC(=O)c3cccs3)cc2[nH]1	KCNK9 block -10, KCNK3 inh -12 (no result: Cl transport mod) | KCNK9 block conf 46% | Kir2-1 spec inactive | KCNK9 uninduced inactive | KCNK3 inh conf 141 | KCNK3 noninduced 0.13
C#Cc1ccc([C@H]2C=C(C(=O)N3CCN(Cc4ccccc4)CC3)O[C@@H](OCc3ccc(CO)cc3)C2)cc1	none | KCNK9 block conf inactive | Kir2-1 spec inactive | KCNK9 uninduced inactive
Cc1cccc(N2CCN(Cc3nc(-c4ccccc4Cl)oc3C)CC2)n1	none | KCNK9 block conf inactive | Kir2-1 spec inactive | KCNK9 uninduced inactive
CC(C)CN(CC(C)C)C(=O)c1cccc(S(=O)(=O)N2CCc3ccccc32)c1	KCNK9 block -8.8, KCNK3 inh -9.7 | KCNK9 block conf 40% | Kir2-1 spec inactive | KCNK9 uninduced 37% | KCNK3 inh conf 111 | KCNK3 noninduced inactive
CCCCN1C(=O)/C(=C2/Sc3ccc(OC)cc3N2CC)SC1=S	none (no result: Cl transport mod)
Cc1cc(C(=O)Nc2ccc(Cl)cc2)c(C)n1Cc1cccs1	none | KCNK9 block conf inactive | Kir2-1 spec inactive | KCNK9 uninduced inactive
CCCCCCCCCCCCN1[C@@H](CC(=O)O)c2cc(F)ccc2S1(=O)=O	none (no result: Cl transport mod) | KCNK9 block conf inactive | Kir2-1 spec inactive | KCNK9 uninduced inactive
N#CC(C#N)=c1ccc2c(c1)N1C3=C(CCCC3)CC3CCCCC31N=2 (stereo not drawn)	KCNK9 block -16, KCNK3 inh -9.8, KCNQ1 block 14 | KCNK9 block conf 67% | Kir2-1 spec inactive | KCNK9 uninduced 45% | KCNK3 inh conf 130 | KCNK3 noninduced 0.11
CC(C)Oc1cccc(C(=O)C2CCCN(C(=O)c3ccnn3C)C2)c1 (stereo not drawn)	KCNK3 inh -10 | KCNK9 block conf inactive | Kir2-1 spec inactive | KCNK9 uninduced inactive | KCNK3 inh conf 98 | KCNK3 noninduced inactive
CCc1ccc(-c2nn(-c3ccccc3)cc2C2SCC(=O)N2Cc2ccco2)cc1 (stereo not drawn)	none | KCNK9 block conf inactive | Kir2-1 spec inactive | KCNK9 uninduced inactive
CCCC[C@@H]1CNC(=S)N1CCCc1cc(OC)c(OC)c(OC)c1	none
O=C(O)CN1C(=O)Nc2ccc(Br)cc2C1c1ccccc1 (stereo not drawn)	none
CCN(c1ccc(OC)cc1)S(=O)(=O)c1cc(-c2cc(C)no2)ccc1C(C)C	KCNK9 block -16, KCNK3 inh -9.2 (no result: Cl transport mod) | KCNK9 block conf 60% | Kir2-1 spec inactive | KCNK9 uninduced 38% | KCNK3 inh conf 121 | KCNK3 noninduced 0.14
Fc1ccc(N2CCN(C(c3cccs3)c3nnnn3CCc3ccccc3)CC2)cc1 (stereo not drawn)	KCNK9 block -13, KCNK3 inh -12 | KCNK9 block conf 68% | Kir2-1 spec inactive | KCNK9 uninduced 32% | KCNK3 inh conf 126 | KCNK3 noninduced 0.15
N#CCSc1nc2c(c(C3CC=CCC3)c1C#N)CCC2 (stereo not drawn)	KCNK9 block -8.4 | KCNK9 block conf 34% | Kir2-1 spec inactive | KCNK9 uninduced 42% | KCNK3 inh conf 107 | KCNK3 noninduced inactive
O=C(Nc1ccc(Cl)c(S(=O)(=O)N2CCOCC2)c1)c1cc(-c2ccccn2)nc2ccccc12	KCNK9 block -9.5, KCNK3 inh -8.8 | KCNK9 block conf inactive | Kir2-1 spec inactive | KCNK9 uninduced inactive | KCNK3 inh conf 123 | KCNK3 noninduced inactive
COc1cccc(/C=C/C(=O)OCC(=O)N2CCN(S(=O)(=O)c3ccc(Cl)cc3)CC2)c1	none (no result: Cl transport mod)
Cc1cc(OCC(=O)N2CCc3ccccc3C2)c2c(-c3ccccc3)cc(=O)oc2c1	KCNK3 inh -11 | KCNK9 block conf inactive | Kir2-1 spec inactive | KCNK9 uninduced inactive | KCNK3 inh conf 99 | KCNK3 noninduced inactive
COCCn1c(=NC(=O)CSC(C)=O)sc2cc(OC)ccc21	KCNK9 block -16, KCNK3 inh -8.9 | KCNK9 block conf 60% | Kir2-1 spec inactive | KCNK9 uninduced 26% | KCNK3 inh conf 93 | KCNK3 noninduced inactive
CCc1cc2cccc(C)c2nc1SCC(=O)NC1CCCC1	KCNK9 block -9, KCNK3 inh -11 (no result: Cl transport mod) | KCNK9 block conf 52% | Kir2-1 spec inactive | KCNK9 uninduced 26% | KCNK3 inh conf 104 | KCNK3 noninduced inactive
Cc1ccc(C(c2ccc(C)o2)c2cccc([N+](=O)[O-])c2O)o1	KCNK9 block -11, KCNK3 inh -9.8 | KCNK9 block conf 26% | Kir2-1 spec inactive | KCNK9 uninduced inactive | KCNK3 inh conf 114 | KCNK3 noninduced 0.15
Cn1cccc1/C=N/n1c(-c2ccc(Cl)cc2)n[nH]c1=S	none (no result: Cl transport mod)
